Active and inactive are the calls of the source. No cut-off for these calls is given here.
What was measured:
[1] = target: Discoidin domain-containing receptor 2 (Homo sapiens) (UniProt Q16832); assay: Inhibition of DDR2 at 28 uM by luciferase fragment complementation assay
[2] = target: Cytochrome P450 2C19 (Homo sapiens, UniProt P33261); assay: Inhibition of CYP2C19 in human liver microsomes using S-mephenytoin as probe; format: ADME, Microsome
[3] = Octanol/water distribution coefficient, log D of the compound at pH 7.4; format: physicochemical
Summary of the method: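 Octanol/water distribution measured at pH 7.4.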

[4] = system: MDCK; assay: Permeability across apical to basolateral side of MDCK cells expressing MDR1 at 5 uM; format: ADME, cell-based, Canis lupus familiaris; conditions: dog
Summary of the method: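 MDR1-MDCK monolayer; transport measured in apical-to-basolateral and basolateral-to-apical directions at 5 µM.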

[5] = target: T1, Toll-like receptor 4 (Homo sapiens, UniProt O00206); assay: Inhibition of LPS-induced TLR4 activation in human whole blood assessed as inhibition of TNFalpha release at 250 uM preincubated for 5 to 10 mins
T1 sequence (O00206 whole entry): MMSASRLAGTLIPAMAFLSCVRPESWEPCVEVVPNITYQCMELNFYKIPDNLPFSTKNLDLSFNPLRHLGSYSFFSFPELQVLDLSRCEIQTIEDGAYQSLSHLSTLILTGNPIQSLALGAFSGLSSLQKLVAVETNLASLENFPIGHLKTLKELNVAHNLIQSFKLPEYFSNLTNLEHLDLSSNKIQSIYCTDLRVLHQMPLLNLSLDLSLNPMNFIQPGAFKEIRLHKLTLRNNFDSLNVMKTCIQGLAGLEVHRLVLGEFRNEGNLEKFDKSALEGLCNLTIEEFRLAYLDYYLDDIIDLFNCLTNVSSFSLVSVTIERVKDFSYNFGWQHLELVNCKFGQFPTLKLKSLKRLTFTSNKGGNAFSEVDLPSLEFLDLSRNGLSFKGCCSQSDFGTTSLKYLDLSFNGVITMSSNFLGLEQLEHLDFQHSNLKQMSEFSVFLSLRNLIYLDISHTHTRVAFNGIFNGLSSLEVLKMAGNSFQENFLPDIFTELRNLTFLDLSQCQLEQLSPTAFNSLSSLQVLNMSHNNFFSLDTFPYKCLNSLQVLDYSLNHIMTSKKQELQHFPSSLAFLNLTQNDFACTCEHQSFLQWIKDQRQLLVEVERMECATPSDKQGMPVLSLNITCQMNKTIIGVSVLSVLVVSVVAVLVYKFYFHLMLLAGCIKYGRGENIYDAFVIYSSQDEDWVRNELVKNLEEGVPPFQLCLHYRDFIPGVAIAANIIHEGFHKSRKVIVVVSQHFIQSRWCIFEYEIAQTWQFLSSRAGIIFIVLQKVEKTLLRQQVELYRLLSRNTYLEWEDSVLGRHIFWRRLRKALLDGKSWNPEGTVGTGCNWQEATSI
Summary of the method: (§1)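 Fresh human blood anticoagulated with lepirudin, preincubated with compound 5–10 min at 37 °C, then stimulated with 100 ng/mL ultrapure E. coli 0111:B4 LPS, rotating 2 h at 37 °C. Stopped with EDTA 10 mM final; plasma TNF-α, IL-8 and IL-6 measured by singleplex Bio-plex, expressed as % of LPS without inhibitor. n = 3 or 9, paired two-sided t-test.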

[6] = target: Serine/threonine-protein kinase PAK 1 (Homo sapiens) (UniProt Q13153); assay: Inhibition of PAK1 at 28 uM by luciferase fragment complementation assay
Sequence of Serine/threonine-protein kinase PAK 1 (Homo sapiens) (Q13153 whole entry, the tested form may be a part): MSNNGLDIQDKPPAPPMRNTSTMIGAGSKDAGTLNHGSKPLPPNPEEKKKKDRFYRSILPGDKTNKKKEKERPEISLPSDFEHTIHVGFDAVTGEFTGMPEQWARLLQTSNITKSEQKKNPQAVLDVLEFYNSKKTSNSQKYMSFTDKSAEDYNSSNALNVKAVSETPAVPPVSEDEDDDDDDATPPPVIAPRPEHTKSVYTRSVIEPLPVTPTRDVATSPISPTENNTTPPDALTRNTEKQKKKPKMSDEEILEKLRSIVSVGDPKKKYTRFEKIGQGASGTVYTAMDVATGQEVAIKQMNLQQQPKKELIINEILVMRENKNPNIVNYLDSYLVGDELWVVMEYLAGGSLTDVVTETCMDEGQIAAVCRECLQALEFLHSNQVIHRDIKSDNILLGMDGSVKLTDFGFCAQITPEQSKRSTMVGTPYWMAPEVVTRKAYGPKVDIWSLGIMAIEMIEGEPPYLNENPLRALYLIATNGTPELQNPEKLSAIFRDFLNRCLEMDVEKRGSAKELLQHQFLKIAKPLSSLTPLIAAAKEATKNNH

[7] = target: T1, Toll-like receptor 4; assay: Inhibition of LPS-induced TLR4 activation in human whole blood assessed as inhibition of IL-6 release at 250 uM preincubated for 5 to 10 mins; summary of the method: as §1
[8] = target: T1, Toll-like receptor 4; assay: Inhibition of LPS-induced TLR4 activation in human whole blood assessed as inhibition of IL-8 release at 500 uM preincubated for 5 to 10 mins; summary of the method: as §1
[9] = system: Liver; assay: Intrinsic clearance in rat liver S9 fractions at 1 uM after 60 mins by LC-MS/MS analysis; format: ADME, subcellular, S9 fraction; conditions: s9, 1 h
Summary of the method: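 1 µM in <0.25% DMSO, 37 °C, pooled rat or human S9 at 1 mg/mL, with 1 mM each of NADPH, UDPGA, PAPS and GSH. Sampled at 0, 10, 20, 30 and 60 min; peak-area ratio to internal standard by LC-MS/MS without a standard curve. CLint = k/P.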

[10] = target: Serine/threonine-protein kinase PLK4 (Homo sapiens) (UniProt O00444); assay: Inhibition of PLK4 at 28 uM by luciferase fragment complementation assay
[11] = target: Cytochrome P450 2C9 (Homo sapiens, UniProt P11712); assay: Inhibition of CYP2C9 in human liver microsomes using diclofenac as probe; format: ADME, Microsome
[12] = target: T1, Toll-like receptor 4; assay: Inhibition of LPS-induced TLR4 activation in human whole blood assessed as inhibition of TNFalpha release preincubated for 5 to 10 mins; summary of the method: as §1
[13] = target: Protein kinase C gamma type (Homo sapiens) (UniProt P05129); assay: Inhibition of PKCgamma at 28 uM by luciferase fragment complementation assay
[14] = system: Blood; assay: Cytotoxicity against human whole blood assessed as hemolysis at 1 mM; format: tissue-based; conditions: 1000 µM
Summary of the method: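 Human whole blood anticoagulated with lepirudin, exposed to compound at up to 1 mM; hemolysis checked.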

[15] = target: T1, Toll-like receptor 4; assay: Inhibition of LPS-induced TLR4 activation in human whole blood assessed as inhibition of IL-6 release at 500 uM preincubated for 5 to 10 mins; summary of the method: as §1
[16] = target: T1, Toll-like receptor 4; assay: Inhibition of LPS-induced TLR4 activation in human whole blood assessed as reduction in plasma IL-6 level at 250 uM preincubated for 5 to 10 mins; summary of the method: as §1
[17] = target: T1, Toll-like receptor 4; assay: Inhibition of LPS-induced TLR4 activation in human whole blood assessed as inhibition of IL-6 release preincubated for 5 to 10 mins; summary of the method: as §1
[18] = target: T2, Toll-like receptor 4 (Mus musculus, UniProt Q9QUK6); assay: Inhibition of LPS-induced TLR4 activation in mouse RAW264.7 cells assessed as reduction in NO production after 18 to 24 hrs; format: cell-based
T2 sequence (Q9QUK6 whole entry): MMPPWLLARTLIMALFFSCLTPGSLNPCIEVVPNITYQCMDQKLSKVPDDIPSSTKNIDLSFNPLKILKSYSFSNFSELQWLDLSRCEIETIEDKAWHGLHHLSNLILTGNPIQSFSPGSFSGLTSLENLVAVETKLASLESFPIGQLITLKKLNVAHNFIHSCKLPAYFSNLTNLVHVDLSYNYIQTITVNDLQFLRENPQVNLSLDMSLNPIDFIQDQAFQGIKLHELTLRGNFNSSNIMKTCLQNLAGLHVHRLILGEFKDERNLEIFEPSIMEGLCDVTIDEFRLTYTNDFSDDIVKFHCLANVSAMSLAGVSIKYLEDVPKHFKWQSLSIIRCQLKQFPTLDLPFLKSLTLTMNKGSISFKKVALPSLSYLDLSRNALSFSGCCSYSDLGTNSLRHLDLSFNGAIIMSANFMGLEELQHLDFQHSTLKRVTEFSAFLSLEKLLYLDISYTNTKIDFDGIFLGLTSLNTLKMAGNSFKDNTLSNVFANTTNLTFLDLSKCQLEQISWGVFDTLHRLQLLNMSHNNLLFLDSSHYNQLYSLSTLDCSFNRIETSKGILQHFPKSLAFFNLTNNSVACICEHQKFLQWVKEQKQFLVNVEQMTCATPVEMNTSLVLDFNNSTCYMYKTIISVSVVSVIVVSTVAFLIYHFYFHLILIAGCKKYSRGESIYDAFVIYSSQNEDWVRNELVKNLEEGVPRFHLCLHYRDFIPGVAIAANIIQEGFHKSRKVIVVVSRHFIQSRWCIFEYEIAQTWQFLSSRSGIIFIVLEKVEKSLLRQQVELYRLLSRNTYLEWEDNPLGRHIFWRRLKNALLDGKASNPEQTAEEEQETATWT
Summary of the method: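 RAW264.7 cells, 100,000 per well, grown 24 h in RPMI with 10% FBS, then switched to unsupplemented RPMI. LPS and compound added together, 18–24 h at 37 °C. Medium nitrite measured with 2,3-diaminonaphthalene (ex 365/em 450 nm) against a nitrite standard curve. Quadruplicate; IC50 by a modified Kou-type method.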

[19] = target: T1, Toll-like receptor 4; assay: Inhibition of LPS-induced TLR4 activation in human whole blood assessed as reduction in plasma IL-8 level at 250 uM preincubated for 5 to 10 mins; summary of the method: as §1
[20] = target: RAC-alpha serine/threonine-protein kinase (Homo sapiens) (UniProt P31749); assay: Inhibition of AKT1 at 28 uM by luciferase fragment complementation assay
Sequence of RAC-alpha serine/threonine-protein kinase (Homo sapiens) (P31749 whole entry, the tested form may be a part): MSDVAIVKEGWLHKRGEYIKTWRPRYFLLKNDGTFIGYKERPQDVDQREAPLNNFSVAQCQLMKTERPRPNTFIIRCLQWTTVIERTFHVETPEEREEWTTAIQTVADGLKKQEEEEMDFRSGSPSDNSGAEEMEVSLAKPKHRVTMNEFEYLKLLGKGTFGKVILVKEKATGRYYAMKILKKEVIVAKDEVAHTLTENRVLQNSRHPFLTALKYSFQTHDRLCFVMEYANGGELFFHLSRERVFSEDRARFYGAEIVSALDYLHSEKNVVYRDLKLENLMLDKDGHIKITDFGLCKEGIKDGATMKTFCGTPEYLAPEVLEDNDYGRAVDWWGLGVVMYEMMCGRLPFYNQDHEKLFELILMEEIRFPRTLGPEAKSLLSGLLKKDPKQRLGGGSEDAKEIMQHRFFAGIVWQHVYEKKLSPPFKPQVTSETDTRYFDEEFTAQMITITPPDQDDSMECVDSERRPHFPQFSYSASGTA

[21] = target: T1, Toll-like receptor 4; assay: Inhibition of LPS-induced TLR4 activation in human whole blood assessed as inhibition of IL-8 release preincubated for 5 to 10 mins; summary of the method: as §1
[22] = target: Calcium/calmodulin-dependent protein kinase type 1 (Homo sapiens) (UniProt Q14012); assay: Inhibition of CAMK1 at 28 uM by luciferase fragment complementation assay
Sequence of Calcium/calmodulin-dependent protein kinase type 1 (Homo sapiens) (Q14012 whole entry, looked up, the tested form may be a part): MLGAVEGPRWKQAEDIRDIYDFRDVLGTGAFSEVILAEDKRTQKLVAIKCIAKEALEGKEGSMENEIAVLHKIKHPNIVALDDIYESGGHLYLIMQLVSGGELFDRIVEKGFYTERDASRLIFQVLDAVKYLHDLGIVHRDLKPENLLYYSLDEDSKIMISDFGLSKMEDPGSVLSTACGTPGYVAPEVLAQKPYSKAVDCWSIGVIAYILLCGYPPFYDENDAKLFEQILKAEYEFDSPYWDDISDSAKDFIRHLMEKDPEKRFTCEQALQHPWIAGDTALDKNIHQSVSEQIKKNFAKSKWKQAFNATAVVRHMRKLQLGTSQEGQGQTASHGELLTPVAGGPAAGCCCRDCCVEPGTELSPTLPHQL

[23] = target: Platelet-derived growth factor receptor beta (Homo sapiens) (UniProt P09619); assay: Inhibition of PDGFRB at 28 uM by luciferase fragment complementation assay
Sequence of Platelet-derived growth factor receptor beta (Homo sapiens) (P09619 whole entry, the tested form may be a part): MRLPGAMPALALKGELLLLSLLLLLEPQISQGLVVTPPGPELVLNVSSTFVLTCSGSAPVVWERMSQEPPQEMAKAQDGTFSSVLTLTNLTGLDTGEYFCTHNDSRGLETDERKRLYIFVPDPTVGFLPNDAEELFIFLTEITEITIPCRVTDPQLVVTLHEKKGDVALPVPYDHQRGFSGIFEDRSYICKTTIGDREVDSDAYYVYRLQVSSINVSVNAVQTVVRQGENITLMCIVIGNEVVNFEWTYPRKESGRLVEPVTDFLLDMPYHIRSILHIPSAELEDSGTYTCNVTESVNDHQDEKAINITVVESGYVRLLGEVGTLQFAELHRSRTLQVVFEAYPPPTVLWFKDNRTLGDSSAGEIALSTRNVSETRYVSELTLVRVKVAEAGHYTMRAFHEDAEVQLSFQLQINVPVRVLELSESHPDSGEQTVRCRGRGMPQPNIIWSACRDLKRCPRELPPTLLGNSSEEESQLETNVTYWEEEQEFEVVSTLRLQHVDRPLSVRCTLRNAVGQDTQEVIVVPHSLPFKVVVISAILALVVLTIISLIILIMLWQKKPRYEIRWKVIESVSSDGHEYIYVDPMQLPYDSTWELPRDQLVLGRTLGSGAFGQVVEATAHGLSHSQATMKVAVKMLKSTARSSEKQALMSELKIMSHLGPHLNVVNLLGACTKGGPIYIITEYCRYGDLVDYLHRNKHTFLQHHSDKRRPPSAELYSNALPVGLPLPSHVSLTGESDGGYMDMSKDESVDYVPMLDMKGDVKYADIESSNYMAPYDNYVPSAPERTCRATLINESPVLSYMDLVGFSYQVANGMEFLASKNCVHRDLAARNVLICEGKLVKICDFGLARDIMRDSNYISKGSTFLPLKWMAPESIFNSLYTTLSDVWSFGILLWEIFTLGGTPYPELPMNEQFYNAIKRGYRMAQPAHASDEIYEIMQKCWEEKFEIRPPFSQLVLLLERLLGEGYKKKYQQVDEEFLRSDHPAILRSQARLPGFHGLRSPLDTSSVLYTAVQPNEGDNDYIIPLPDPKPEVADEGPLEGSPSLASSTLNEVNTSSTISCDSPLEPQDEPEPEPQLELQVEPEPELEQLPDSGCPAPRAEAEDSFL

Sequence of Discoidin domain-containing receptor 2 (Homo sapiens) (Q16832 whole entry, the tested form may be a part): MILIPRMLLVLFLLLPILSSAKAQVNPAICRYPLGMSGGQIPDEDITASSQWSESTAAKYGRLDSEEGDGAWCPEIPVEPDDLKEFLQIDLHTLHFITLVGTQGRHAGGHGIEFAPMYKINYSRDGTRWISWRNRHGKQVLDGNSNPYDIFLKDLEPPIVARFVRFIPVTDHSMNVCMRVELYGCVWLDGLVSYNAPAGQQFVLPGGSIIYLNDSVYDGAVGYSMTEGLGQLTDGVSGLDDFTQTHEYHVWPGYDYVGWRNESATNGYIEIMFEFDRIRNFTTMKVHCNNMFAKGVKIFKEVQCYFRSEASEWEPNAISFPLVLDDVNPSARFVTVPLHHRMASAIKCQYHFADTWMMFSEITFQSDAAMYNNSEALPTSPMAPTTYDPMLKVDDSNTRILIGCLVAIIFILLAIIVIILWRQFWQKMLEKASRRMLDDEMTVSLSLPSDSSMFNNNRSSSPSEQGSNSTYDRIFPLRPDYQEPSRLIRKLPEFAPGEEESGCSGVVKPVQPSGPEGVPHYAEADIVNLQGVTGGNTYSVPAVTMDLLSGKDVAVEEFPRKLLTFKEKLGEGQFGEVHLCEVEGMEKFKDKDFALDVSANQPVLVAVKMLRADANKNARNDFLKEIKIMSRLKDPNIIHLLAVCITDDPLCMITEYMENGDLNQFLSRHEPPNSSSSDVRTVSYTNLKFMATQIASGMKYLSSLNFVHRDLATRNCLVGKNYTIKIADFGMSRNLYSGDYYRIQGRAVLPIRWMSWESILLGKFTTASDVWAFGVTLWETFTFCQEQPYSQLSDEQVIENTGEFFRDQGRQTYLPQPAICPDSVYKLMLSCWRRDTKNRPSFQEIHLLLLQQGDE

inhibition [1]: ≤ 27% | IC50 [2]: 20 µM | logD [3]: 3.36 | permeability [4]: permeable | inhibition [5]: Active | inhibition [6]: ≤ 27% | inhibition [7]: inactive | inhibition [8]: Active | CL [9]: > 350 µL/min/mg | inhibition [10]: ≤ 27% | IC50 [11]: 43 µM | IC50 [12]: 316 µM | inhibition [12]: Dose-dependent effect | inhibition [13]: ≤ 27% | inhibition [15]: Active | inhibition [16]: 50% | IC50 [17]: 318 µM | inhibition [17]: Dose-dependent effect | IC50 [18]: 27.8 µM | inhibition [19]: 65% | inhibition [20]: ≤ 27% | IC50 [21]: 111 µM | inhibition [21]: Dose-dependent effect | inhibition [22]: ≤ 27% | inhibition [23]: ≤ 27%
SMILES: CCOc1ccc(OCC(O)CN(C)Cc2c(C)nn(Cc3ccccc3Cl)c2C)cc1 (racemic)
Activity [14]: Non-toxic
